# Source: PubChem (The Scripps Research Institute Molecular Screening Center)
# HCV NS3 hel inh: inhibitors of Hepatitis C virus NS3 helicase | NS3 helicase DNA unwinding, Cy5 molecular beacon fluorescence | inhibition, % at 10.9 µM | 290,000 tested, 0.56% active;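 active = inhibition above the mean of all tested compounds plus 3 SD, set per campaign, cut at about 35% in these data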
#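 Test system: hepatitis C virus NS3 helicase domain fragment enzyme. Also added: annealed dual-labelled DNA beacon duplex, ATP-started. Timing: 60 min unwinding reaction at 25 °C after ATP addition. Technique: Cy5 fluorescence. Measure: % inhibition of unwinding.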
# VIM-2 inhibitor: inhibitors of Pseudomonas aeruginosa VIM-2 metallo-beta-lactamase | purified VIM-2, nitrocefin hydrolysis, epi-absorbance fluorescence | inhibition, % at 5.6 µM | 290,000 tested, 0.89% active | AID 1527;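 active = inhibition above the mean of all tested compounds plus 3 SD, cutoff set per screening run, cut at about 7.5% in these data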;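 note: red hydrolysis product quenches plate fluorescence so inhibitors raise well fluorescence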
# IMP-1 inh-1: blocks Pseudomonas aeruginosa IMP-1 metallo-beta-lactamase | purified IMP-1, nitrocefin hydrolysis, epi-absorbance fluorescence | inhibition, % at 5.6 µM | 290,000 tested, 0.45% active | AID 1556;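 active = inhibition above the mean plus 3 SD of all compounds in the same screening run, cut at about 4.5% in these data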
#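 System: Purified IMP-1 | Read-out basis: Percent enzyme inhibition | Controls: IMP-1 with DMSO as 0%, enzyme-free DMSO as 100% | Replicates: One well per compound | Doses: 5.6 µM nominal single concentration | Detection: Epi-absorbance fluorescence, 480 nm excitation, 530 nm emission | Incubation: 25 °C, 15 min preincubation, 25 min reaction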
# DNA FID counter: displaces DNA intercalator in HCV helicase counter-screen. DNA fluorescent intercalator displacement, fluorescence. inhibition, % at 7.9 µM. 290,000 tested, 0.17% active; in the data active = inhibition above about 37%;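 note: higher means more ethidium bromide displaced from hairpin DNA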
# IMP-1 inh-2: blocks IMP-1 metallo-beta-lactamase in VIM-2 selectivity screen | shares compounds with VIM-2 inhibitor | purified IMP-1, nitrocefin hydrolysis, epi-absorbance fluorescence | inhibition, % at 5.6 µM | 1,300 tested, under 10 active; call rule not given here
# VIM-2 FRET inh: counter-screen for VIM-2 inhibitors: epi-absorbance artifacts via FRET | shares compounds with VIM-2 inhibitor | purified VIM-2, CCF2 FRET substrate hydrolysis | inhibition, % at 5.6 µM | 1,300 tested, 23% active | AID 1857;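 active = inhibition above the mean of all tested compounds plus 3 SD, cut at about 19% in these data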
# TEM-1 inh: blocks E. coli TEM-1 beta-lactamase in VIM-2 selectivity screen; shares compounds with VIM-2 inhibitor; inhibition, % at 5.6 µM; 1,300 tested, 3% active; Purified TEM-1, nitrocefin hydrolysis, epi-absorbance fluorescence;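 active = inhibition above that campaign's mean inhibition plus 3 SD, cut at about 0.46% in these data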
# Target sequence (P62593 whole entry, looked up): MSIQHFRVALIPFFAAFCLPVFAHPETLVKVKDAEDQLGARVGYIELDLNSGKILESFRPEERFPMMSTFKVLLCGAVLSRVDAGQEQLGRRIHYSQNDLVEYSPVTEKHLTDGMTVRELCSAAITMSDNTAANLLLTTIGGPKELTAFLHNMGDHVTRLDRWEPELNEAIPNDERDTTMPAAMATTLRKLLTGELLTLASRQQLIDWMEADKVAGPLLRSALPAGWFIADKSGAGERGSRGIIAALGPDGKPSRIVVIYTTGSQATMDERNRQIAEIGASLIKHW
# VIM-2 inh conf: confirmation of P. aeruginosa VIM-2 metallo-beta-lactamase inhibitors. purified VIM-2, nitrocefin hydrolysis, epi-absorbance. 1,300 tested, 96% active. inhibition, % at 5.6 µM. AID 2187. shares compounds with VIM-2 inhibitor;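 active = inhibition of the VIM-2 beta-lactamase enzyme above about 11% from the earlier first-round screen, limit read from the data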
# A number is an active result; – = inactive; · = no result shown. Only some compounds are listed: those with a hit (about 1.9% of all), similar ones and a draw of the others.
SMILES,HCV NS3 hel inh,VIM-2 inhibitor,IMP-1 inh-1,DNA FID counter,IMP-1 inh-2,VIM-2 FRET inh,TEM-1 inh,VIM-2 inh conf
CCCN1CCN(C(=O)Cn2nc(C)n3c(cc4sccc43)c2=O)CC1,–,18,–,–,–,–,–,23
C=CCOc1ccc(C(c2c(C)n(C)n(-c3ccccc3)c2=O)c2c(C)n(C)n(-c3ccccc3)c2=O)cc1,–,–,–,–,·,·,·,·
OC1=C(O)c2nc3cc(C(F)(F)F)ccc3nc21,–,17,–,–,–,–,–,–
COc1ccc(-c2n[nH]c(=S)n2-c2ccc3c(c2)OCCO3)cc1,–,13,–,–,–,34,–,19
Cc1cccc(-n2c(=S)[nH]c3c(oc4ccccc43)c2=O)c1,–,–,–,–,·,·,·,·
CNC(=S)Nc1cccc(-c2cnc3ccccc3n2)c1,–,14,–,–,–,–,–,9.1
CCOc1cccc(C(=O)NC(=S)Nc2ccc(N3CCN(CC)CC3)cc2)c1,–,45,–,–,–,–,–,77
COC(=O)c1c(NC(=O)c2ccccc2)sc2c1CC(C)(C)NC2(C)C,–,–,–,–,·,·,·,·
CC(C)CCOc1cccc(OCC(=O)Nc2ccncc2)c1,–,–,–,–,·,·,·,·
COc1cc(OC)c(OC)cc1/C=C1\CC(C)C/C(=C\c2cc(OC)c(OC)cc2OC)C1=O (configuration not stated),–,–,–,–,·,·,·,·
Cc1c(C(=O)N2CCOCC2)c(S(=O)(=O)N2CCN(c3ccc(Cl)cc3)CC2)c(C)n1C,–,–,–,–,·,·,·,·
CC(=O)Nc1nn(C)c2nc3ccc(C)cc3cc12,–,–,–,–,·,·,·,·
CC(=O)c1cccc(NC(=O)N2CCC(NC(=O)C3CCCCC3)CC2)c1,–,–,–,–,·,·,·,·
COc1ccc(-c2c(C)c3ccc(O)cc3oc2=O)cc1OC,–,–,–,–,·,·,·,·
Cc1ccc2c(c1)c1nc3ccccc3nc1n2C,–,14,–,–,–,–,–,16
OC1=C(O)c2nc3ccccc3nc21,–,–,–,–,·,·,·,·
CC(=O)C(C)Oc1ccc2c3c(c(=O)oc2c1)CCCC3 (configuration not stated),–,–,–,–,·,·,·,·
NC(=O)c1cnn(-c2cc(Oc3ccccc3)ncn2)c1N,–,–,–,–,·,·,·,·
CCOC(=O)C(=CNc1ccccc1Cl)C(=O)OCC,–,–,–,–,·,·,·,·
CC(C)CCNC(=O)C(=O)Nc1ccccc1,–,–,–,–,·,·,·,·
COc1cc(OC)c2c(=O)c(OC)c(-c3ccc(OC)c(OC)c3)oc2c1,–,16,–,–,–,–,–,35
O=C(NC1CC1)C1=C[C@H](c2csc3ccccc23)C[C@H](OCCCCO)O1,–,–,–,–,·,·,·,·
CN(CCCNC(=O)c1cccn2c(=O)c3ccccc3nc12)Cc1ccccc1,–,22,–,–,–,–,–,45
O=C(N/N=C/c1ccc(-n2ccnc2)cc1)c1cccs1,–,77,–,–,–,–,–,84
CCCCN(CC)CCNC(=O)c1cc2c(C)nc3ccccc3c2o1,–,14,–,–,–,–,–,17
Cc1sc(NC(=O)C2CCCCC2C(=O)O)c(C(N)=O)c1-c1ccccc1 (configuration not stated),–,–,–,–,·,·,·,·
CCc1cc2c(CN3CCN(C)CC3)cc(=O)oc2cc1O,–,16,–,–,–,–,1.1,31
Cc1ccc(-c2nn3c(C)nnc3c3ccccc23)cc1S(=O)(=O)NCCO,–,30,–,–,–,–,–,37
CCOC(=O)CSc1nnc2c3ccccc3n(C)c2n1,–,–,–,–,·,·,·,·
CCCCNC(=O)c1cc2c(=O)n3cccc(C)c3nc2s1,–,21,–,–,–,–,–,25
